# High-throughput results from PubChem.
# Sampled rows, rich in hits. Any-hit rate of the full collection: about 3.1%.
# KCNQ1 pot – potentiators or activators of KCNQ1 channel, primary screen, cell-based, thallium flux, high-throughput; Potassium voltage-gated channel subfamily KQT member 1 (Homo sapiens), P51787; CHO-K1 KCNQ1, thallium flux FluxOR fluorescence; active compounds read high; B-score at 10 µM; actives 0.35% (n = 310,000);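 active = fluorescence ratio B-score, a plate-corrected score, at least three library SD, with initial intensity B-score within 5 SD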
#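 Schedule – 37 °C overnight plating, 90-min dark dye load, 20-min compound pretreatment · System – stable KCNQ1 CHO-K1 line · Probe or stimulus – thallium- and potassium-containing depolarizing buffer · Measured by – kinetic FluxOR fluorescence, 10 s baseline plus 110 s post-stimulus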
# KCNK9 block – KCNK9 potassium channel inhibitors, primary screen, HEK293 cells, thallium flux. B-score at 10 µM. FluxOR thallium flux fluorescence; active compounds read low. Potassium channel subfamily K member 9 (Homo sapiens), Q9NPC2. actives 1.2% (n = 310,000);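 active = ratio B-score over 3 SD below the library mean, with starting fluorescence within 5 SD of its mean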;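 note: negative B-score means less thallium flux so channel inhibition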
# KCNK3 block – human KCNK3 channel inhibitors, primary screen, CHO cells, FluxOR thallium flux, B-score; Potassium channel subfamily K member 3 (Homo sapiens), O14649; FluxOR fluorescence; active compounds read low; B-score at 10 µM; actives 0.84% (n = 340,000); AID 602410, 2012;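 active = B-score under library mean minus 4 SD, starting fluorescence ratio at most library mean plus 5 SD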;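 note: more negative B-score means stronger inhibition of thallium flux through KCNK3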
# hERG rescue – hERG rescue from dofetilide block, primary screen, cell-based, CHO-hERG, FluxOR thallium flux, dofetilide IC70; Voltage-gated inwardly rectifying potassium channel KCNH2 (Homo sapiens), Q12809; dofetilide IC70 present; activation (rescue from dofetilide block), less the hit threshold, % at 10 µM; actives 0.51% (n = 310,000);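 active = activation above the mean of controls blocked by dofetilide plus 5 SD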;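 note: thallium influx through hERG after potassium depolarization seen as dye fluorescence rise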
# KCNQ1 block – inhibitors of human KCNQ1 channel, primary screen, cell-based, thallium flux, high-throughput | CHO-K1 KCNQ1, FluxOR thallium flux fluorescence; active compounds read high | B-score at 10 µM | actives 1.3% (n = 310,000) | Potassium voltage-gated channel subfamily KQT member 1 (Homo sapiens), P51787;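 active = compounds whose thallium flux B-score, printed positive for inhibition, exceeds three library SD while starting fluorescence stays within three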;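 note: channel opened by potassium depolarization with thallium stimulus after 20 min compound exposure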
# KCNK9 block conf – KCNK9 potassium channel inhibitors, confirmation, HEK293 cells, thallium flux, duplicate. shares compounds with KCNK9 block. FluxOR thallium flux fluorescence. inhibition, % at 10 µM. actives 43% (n = 4,900);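 active = thallium signal inhibited by more than 5 SD of the compound-free buffer control wells, on both duplicate plates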;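 note: 0% = assay buffer control wells without compound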
# Kir21 sel – mouse Kir2.1 channel inhibition, confirmation, selectivity assay for KCNK9 modulator project, cell-based, HEK293, thallium flux; Kir2.1 cells, FluxOR thallium flux fluorescence; inhibition, % at 10 µM; shares compounds with KCNK9 block; actives 4% (n = 4,900);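 active = thallium signal drop more than 5 SD beyond the mean of the no-compound control wells, seen in both duplicate plates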;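 note: signal is fluorescence rise after thallium addition divided by baseline fluorescence; plate controls were assay buffer only for no effect and full block by chlorpromazine control for full effect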
# Target sequence (P35561 whole entry, looked up): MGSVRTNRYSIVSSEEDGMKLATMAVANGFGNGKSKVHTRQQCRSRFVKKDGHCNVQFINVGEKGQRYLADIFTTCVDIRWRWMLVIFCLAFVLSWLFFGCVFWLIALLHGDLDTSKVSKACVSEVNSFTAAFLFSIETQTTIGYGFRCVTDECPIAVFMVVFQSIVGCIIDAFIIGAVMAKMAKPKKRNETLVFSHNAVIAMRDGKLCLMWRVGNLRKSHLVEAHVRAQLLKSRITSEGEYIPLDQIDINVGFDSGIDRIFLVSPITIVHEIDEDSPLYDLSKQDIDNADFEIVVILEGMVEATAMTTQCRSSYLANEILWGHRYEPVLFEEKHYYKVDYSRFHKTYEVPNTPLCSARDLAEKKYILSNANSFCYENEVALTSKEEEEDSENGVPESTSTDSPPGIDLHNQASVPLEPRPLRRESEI
# KCNK9 uninduced – thallium flux in non-induced HEK293 cells, confirmation, counter-screen for KCNK9 inhibitor project, cell-based, second counter screen, non-induced KCNK9-HEK293; FluxOR thallium flux; actives 40% (n = 4,900); shares compounds with KCNK9 block; inhibition, % at 10 µM;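 active = thallium signal drop beyond 5 SD of the untreated control mean, on both duplicate plates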;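 note: plate controls were buffer only IC0 wells for no effect and SID17386958 at its maximal inhibitory level for full effect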
# The depositor's hits bear a star; i = inactive; · = no result shown.
SMILES,KCNQ1 pot,KCNK9 block,KCNK3 block,hERG rescue,KCNQ1 block,KCNK9 block conf,Kir21 sel,KCNK9 uninduced
CCN(CC)S(=O)(=O)c1cccc(C(=O)NC2=NCCS2)c1,i,i,i,-2.7,i,·,·,·
CCC(C)NC(=O)c1c(F)c(F)c(F)c(F)c1F (stereo not drawn),i,i,i,-9.5,i,·,·,·
CC/C(=N\NC(=S)Nc1ccc(OC)cc1)c1ccc(OC(F)F)cc1,i,i,i,0.2,i,i,i,i
CCC(C)(C)NC(=O)CN(Cc1ccc(F)cc1)C(=O)CCC(=O)Nc1ccccn1,i,i,i,-3.4,i,·,·,·
O=C1CCC(/C=C/c2ccccc2)=NN1Cc1ccc(F)cc1,i,i,i,-10.4,i,i,i,i
COc1ccc(OC)c(C(=O)COC(=O)COc2ccccc2)c1,·,·,i,·,·,·,·,·
COc1ccc(CCCc2nnc(SCC(=O)Nc3cc(C)ccc3C)o2)cc1,i,i,i,1.0,i,i,i,i
CCOc1ccc(N2CC(C(=O)NCCCc3ccccc3)CC2=O)cc1 (stereo not drawn),·,·,i,·,·,·,·,·
COC(=O)C(Cc1ccc(OC(=O)c2ccc(C(F)(F)F)cc2)cc1)N1Cc2ccccc2C1=O (stereo not drawn),i,i,i,-10.1,6*,i,i,i
CC(=O)Nc1ccc(C=CC=Cc2cccc([N+](=O)[O-])c2)cc1,·,·,i,·,·,·,·,·
N#Cc1sc2nc(-c3cccs3)cc(-c3ccccc3)c2c1N,i,i,i,-3.7,i,·,·,·
CCOc1cc(/C=N/Nc2nc3ccccc3[nH]2)cc(Br)c1OCC(=O)N(C)C,i,-11.3*,i,-2.6,i,57.5%*,i,i
O=c1[nH]c(=S)[nH]c2nc(-c3ccccc3)cnc12,i,i,i,-8.6,i,·,·,·
CCOc1ccc(N2CC(C(=O)Nc3ccc4c(c3)OCO4)CC2=O)cc1 (stereo not drawn),i,i,i,-11.3,i,i,i,i
CCCC(CCC)C(=O)Nc1ccc2c(c1)N(C(=O)CCN1CCN(C)CC1)c1ccccc1CC2,i,i,i,1.5,i,·,·,·
CC(C)c1onc(C(=O)N2CCN(Cc3ccccc3)CC2)c1[N+](=O)[O-],i,i,i,-6.4,i,·,·,·
COc1ccc(CNC(=O)CSCc2cnn(-c3ccccc3)c2-n2cccc2)cc1,i,i,i,-15.6,i,i,i,i
O=S1(=O)c2ccc(Br)cc2N2CC[C@H](C2)N1Cc1ccc(Cl)cc1,·,·,i,·,·,·,·,·
CC(C)(C)c1ccc(CN2N=C(/C=C/c3ccccc3)CCC2=O)cc1,i,i,i,-10.3,i,i,i,i
N#C/C(=C/c1ccc(OCc2ccc(C(=O)O)cc2)c(Br)c1)c1cccc(F)c1,i,i,i,-10.7,i,i,i,i
Cc1cccc(C(=O)O/N=C/c2c(Cl)n(C)c3ccccc23)c1,i,-12.1*,i,-7.5,i,48.0%*,i,34.5%*
CC(C)/C(=N\NC(=O)Nc1ccccc1)c1ccccc1,i,i,i,-8.1,i,·,·,·
Cc1ccc(C(=O)C2=C(O)C(=O)N(CC3CCCO3)C2c2ccccc2F)o1 (stereo not drawn),i,i,i,-0.6,i,·,·,·
Cc1cc(SCC(=O)N/N=C/c2ccc(O)c(O)c2O)c(C)cc1Br,i,i,i,-50.4,i,i,i,i
CCC1=NN(C(=O)c2cccnc2)C(O)(C(F)(F)F)C1 (stereo not drawn),i,i,i,2.3,i,·,·,·
SMILES,KCNQ1 pot,KCNK9 block,KCNK3 block,hERG rescue,KCNQ1 block,KCNK9 block conf,Kir21 sel,KCNK9 uninduced
COc1ccc(-c2csc(Nc3ccc(S(=O)(=O)Nc4cc(OC)nc(OC)n4)cc3)n2)cc1,i,i,i,-12.8,i,·,·,·
COCCNC(=O)CCCC(=O)NCCOC,i,i,i,-5.3,i,·,·,·
COCCCNC(=O)c1ccccc1-c1cc(C)no1,i,i,i,-6.4,i,·,·,·
CCN(C(=O)CC(C)C)c1nnc(Cn2nnc3ccccc32)s1,i,i,i,-12.1,i,·,·,·
CCOC(=O)C1(CCOc2ccccc2)CCN(Cc2cc(OC)ccc2OC)CC1,i,i,i,-12.4,i,i,i,i
Cc1cc(C)c(C(=O)N2CCCC(Nc3ccc(C)c(C)c3)C2)o1 (stereo not drawn),i,i,i,-9.4,i,i,i,i
Fc1ccc2c(c1)C1C=CCC1C(c1cc3c(cc1Br)OCO3)N2 (stereo not drawn),i,-13.3*,i,-9.7,i,49.0%*,i,48.0%*
CCn1cc(CCCC(=O)NCc2cccc(OC)c2)c2ccccc21,i,i,i,-5.7,i,i,i,i
COc1ccc(-n2c(CCc3ccccc3)nnc2SCC(=O)c2ccccc2)cc1,i,i,i,-2.4,i,i,i,i
CCC/C=C(\CCC)C(NC(=O)CCc1ccccc1)c1ccc(C(F)(F)F)cc1 (stereo not drawn),i,i,·,-9.4,i,·,·,·
O=C(Nc1cccc(Cl)c1N1CCCC1)c1ccc([N+](=O)[O-])o1,i,-10*,i,-5.4,i,34.0%*,i,28.5%*
COc1ccccc1NS(=O)(=O)c1cc(NC(=O)C2CCC2)ccc1N1CCCCC1,i,-8.46*,i,-9.9,i,34.0%*,i,26.0%*
Nc1c(C(=O)N/N=C/c2cccnc2)oc2nc(-c3ccccc3)cc(-c3ccco3)c12,i,-10.8*,i,-13.6,6*,i,i,31.0%*
CC(C)CCn1nc(C(=O)Nc2nc3c(s2)CCCC3)c2ccccc2c1=O,i,-17.2*,i,-9.2,i,75.5%*,i,i
Cc1ccc(C(=O)NC(=S)N2CCN(C)CC2)cc1Br,i,i,i,-2.9,i,·,·,·
